We go through one compound from ChEMBL document CHEMBL1130343, “Folate-based inhibitors of thymidylate synthase: synthesis and antitumor activity of gamma-linked sterically hindered dipeptide analogues of 2-desamino-2-methyl-N10-propargyl-5,8-dideazafolic acid (ICI 198583)” (J Med Chem, 1997).

SMILES strings stand for the structures.

The species named for assay [1] is Mus musculus. Nature of the assay: Compound was tested for inhibition of L1210 cell growth in mouse. Format: functional, organism-based.
The species named for assay [2] is Mus musculus. Put plainly: Compound was tested for inhibition of L1210:1565 cell growth in mouse. Format: functional, organism-based. In short, it runs like this: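 Growth inhibition measured in L1210:1565, a mouse L1210 mutant line with an impaired reduced folate/MTX transport carrier. The line was selected for resistance to CI-920, an RFC-transported agent, and is cross-resistant to MTX. Result expressed as IC50.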

The next assay has as its target Thymidylate synthase (Mus musculus, UniProt P07607). Put plainly: Inhibition of Thymidylate Synthase(TS) from mouse L1210 cells. Format: cell-based. As to conditions: read-out: Ki app.
For the next assay, the system named is WIL2. Put plainly: Compound was tested for inhibition of human W1L2 cell growth. The assay is classed as functional, cell-based.
The species named for assay [3] is Mus musculus. Put plainly: Compound was tested for inhibition of L1210:R D1694 cell growth in mouse. As to conditions: L1210 (RD1694). The assay is classed as functional, organism-based.

Thymidylate synthase, sequence (P07607 whole entry): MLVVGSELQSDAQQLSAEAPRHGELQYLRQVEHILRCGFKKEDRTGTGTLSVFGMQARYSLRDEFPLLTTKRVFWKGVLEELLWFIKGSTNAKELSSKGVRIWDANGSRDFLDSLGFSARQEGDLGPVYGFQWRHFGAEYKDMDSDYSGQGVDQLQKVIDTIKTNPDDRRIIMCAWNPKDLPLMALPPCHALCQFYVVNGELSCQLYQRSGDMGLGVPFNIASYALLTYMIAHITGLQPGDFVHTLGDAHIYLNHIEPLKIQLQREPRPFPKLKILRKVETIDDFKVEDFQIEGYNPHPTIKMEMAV

As for `C#CCN(Cc1ccc2nc(C)nc(O)c2c1)c1ccc(C(=O)N[C@@H](CCC(=O)NC(C)(C)C(=O)O)C(=O)O)cc1`, the concentration for half-maximal inhibition (IC50) – broadly, the concentration that gives 50% inhibition – in the assay listed under Mus musculus [1] was 2.5 µM; in the assay filed under Mus musculus [2], 70 µM; in the assay on WIL2, 0.31 µM; in the assay filed under Mus musculus [3], 7.1 µM. At Thymidylate synthase, the Ki is 0.042 µM.
